Measured values published in ChEMBL document CHEMBL2375243, “Synthesis and antioxidant properties of substituted 2-phenyl-1H-indoles” (Bioorg Med Chem Lett, 2013).
Calls of active or inactive are those of the source. No cut-off for these calls is given here.

How the values were obtained:
Liver [1] = assay: Antioxidant activity in Wistar rat liver assessed as inhibition of Fe2+/ascorbate-induced lipid peroxidation at 0.1 mM after 1 hr by TBARS assay relative to control; format: functional, tissue-based
How it was run: (§1)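 Lipid peroxidation assay: MDA formation measured with thiobarbituric acid. Tested at 1 mM and 0.1 mM, melatonin as positive control. Values are % mean inhibition from at least triplicate analyses.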

Liver [2] = assay: Antioxidant activity in Wistar rat liver assessed as inhibition of Fe2+/ascorbate-induced lipid peroxidation at 1 mM after 1 hr by TBARS assay relative to control; format: functional, tissue-based; how it was run: as §1
[3] = Antioxidant activity of the compound assessed as inhibition of xanthine-xanthine oxidase-mediated superoxide radical formation at 0.1 mM after 3 mins by NBT reduction assay relative to control; format: functional
How it was run: (§2)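 Superoxide anion generated by xanthine/xanthine oxidase and detected spectrophotometrically by nitroblue tetrazolium reduction. Test concentrations 1 mM and 0.1 mM, melatonin as positive control. Values are % mean inhibition from at least triplicate determinations.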

[4] = Antioxidant activity of the compound assessed as inhibition of xanthine-xanthine oxidase-mediated superoxide radical formation at 1 mM after 3 mins by NBT reduction assay relative to control; format: functional; how it was run: as §2
[5] = system: Radical scavenging activity; assay: Antioxidant activity of the compound assessed as DPPH free radical scavenging activity at 0.1 mM after 30 mins by spectrophotometric analysis relative to control; format: functional
How it was run: (§3)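 Free-radical scavenging measured as bleaching of the stable radical DPPH at 517 nm. Tested at 1 mM and 0.1 mM, melatonin as positive control. Results are % mean inhibition, average of at least triplicate analyses.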

[6] = system: Radical scavenging activity; assay: Antioxidant activity of the compound assessed as DPPH free radical scavenging activity at 1 mM after 30 mins by spectrophotometric analysis relative to control; format: functional; how it was run: as §3

SMILES | inhibition (Liver [1]) [%] | inhibition (Liver [2]) [%] | inhibition [3] | inhibition [4] | inhibition [5] | inhibition [6]
COc1ccc(-c2cc3cc(F)ccc3[nH]2)cc1OC | 10 | 24 | inactive | 51% | 2% | 21%
Nc1ccc(-c2cc3ccccc3[nH]2)cc1 | 13 | 26 | 16% | 30% | 43% | 74%
Nc1ccc(-c2cc3ccc(Cl)cc3[nH]2)cc1 | 35 | 35 | 17% | 20% | 50% | 77%
COc1ccc(-c2cc3cc(F)cc(Cl)c3[nH]2)cc1 | 6 | 33 | inactive | 32% | inactive | inactive
Nc1ccc(-c2cc3cc(F)ccc3[nH]2)cc1 | 17 | 19 | 20% | 35% | 18% | 28%
Nc1ccc(-c2cc3cc(Cl)ccc3[nH]2)cc1 | 30 | 31 | inactive | 22% | 23% | 70%
COc1ccc(-c2cc3cc(F)cc(Cl)c3[nH]2)cc1OC | 13 | 24 | inactive | 39% | inactive | 10%
COc1ccc2[nH]c(-c3ccc(N)cc3)cc2c1 | 33 | 42 | 14% | 35% | 69% | 85%
COc1cc(-c2cc3ccccc3[nH]2)cc(OC)c1OC | 33 | 28 | 13% | 42% | 9% | 35%
COc1ccc2[nH]cc(CCNC(C)=O)c2c1 | 45 | 85 | 19% | 75% | 81% | 98%
Nc1ccc(-c2cc3cccc(F)c3[nH]2)cc1 | 26 | 30 | 15% | 23% | 43% | 77%
O=[N+]([O-])c1ccc(-c2cc3cc(F)cc(Cl)c3[nH]2)cc1 | 5 | 20 | inactive | 39% | inactive | 5%
Nc1ccc(-c2cc3ccc(F)cc3[nH]2)cc1 | 22 | 35 | 35% | 81% | 65% | 80%
COc1cc(-c2cc3cc(F)ccc3[nH]2)cc(OC)c1OC | 10 | 19 | 9% | 50% | 3% | 23%
COc1ccc(-c2cc3ccccc3[nH]2)cc1OC | 13 | 27 | 12% | 70% | 12% | 44%
Nc1ccc(-c2cc3c(Cl)cccc3[nH]2)cc1 | 30 | 30 | inactive | 18% | 44% | 69%
COc1ccc(-c2cc3cc(F)ccc3[nH]2)cc1F | 7 | 13 | inactive | inactive | inactive | inactive
COc1ccc(-c2cc3ccccc3[nH]2)cc1 | 14 | 24 | 12% | 43% | 6% | 38%
